Reference: ChEMBL document CHEMBL1152502, “Synthesis and antiproliferative activity of 2,4-disubstituted 6-aryl-7H-pyrrolo[3,2-d]pyrimidin-7-one 5-oxides” (2009)
The source made the active and inactive calls. No cut-off for these calls is given here.

Tests used:
A2780 = test: Antiproliferative activity against human A2780 cells after 48 hrs by SRB assay; assay type: functional; details: A2780, 48 h
In short: (§1)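 RPMI 1640 with 5% heat-inactivated FCS and 2 mM L-glutamine at 37 °C, 5% CO2. Seeded at 15,000 (WiDr, T-47D, HeLa) or 10,000 (A2780, SW1573, HBL-100) cells/well. Drug added day 1 in triplicate dilutions; vehicle DMSO 0.25% v/v final. 48 h, then TCA fixation and SRB staining read at OD 492 nm, background-corrected. GI50 from NCI percentage-growth formulas using T0 and T; mean of two to six experiments with SD.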

HBL-100 [1] = test: Antiproliferative activity against human HBL100 cells after 48 hrs by SRB assay; assay type: functional; details: HBL-100, 48 h; in short: as §1
HeLa [2] = test: Antiproliferative activity against human HeLa cells after 48 hrs by SRB assay; assay type: functional; in short: as §1
SW1573 [3] = test: Antiproliferative activity against human SW1573 cells after 48 hrs by SRB assay; assay type: functional; details: SW1573, 48 h; in short: as §1
T47D [4] = test: Antiproliferative activity against human T47D cells after 48 hrs by SRB assay; assay type: functional; in short: as §1
WiDr [5] = test: Antiproliferative activity against human WiDr cells after 48 hrs by SRB assay; assay type: functional; in short: as §1
HBL-100 [6] = test: Cell cycle arrest in human HBL100 cells by accumulation at subG1 phase after 24 hrs by flow cytometry; assay type: functional, cell-based
In short: (§2)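 Cells seeded at 2.5–5 × 10^5 per well in six-well plates. After 24 h, compound added at three concentrations for a further 24 h; controls without drug. Cells trypsinized, fixed in ice-cold 70% ethanol overnight at −20 °C, treated with RNase (37 °C, 30 min, dark) and stained with propidium iodide. DNA content measured by flow cytometry, 25,000 cells/sample.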

HeLa [7] = test: Cell cycle arrest in human HeLa cells by accumulation at subG1 phase after 24 hrs by flow cytometry; assay type: functional, cell-based; in short: as §2
SW1573 [8] = test: Cell cycle arrest in human SW1573 cells by accumulation at subG1 phase after 24 hrs by flow cytometry; assay type: functional, cell-based; in short: as §2
T47D [9] = test: Cell cycle arrest in human T47D cells by accumulation at subG1 phase after 24 hrs by flow cytometry; assay type: functional, cell-based; in short: as §2
WiDr [10] = test: Cell cycle arrest in human WiDr cells by accumulation at subG1 phase after 24 hrs by flow cytometry; assay type: functional, cell-based; in short: as §2
HBL-100 [11] = test: Cell cycle arrest in human HBL100 cells by increase in accumulation at G2/M phase at 2 uM after 24 hrs by flow cytometry; assay type: functional, cell-based; in short: as §2
T47D [12] = test: Cell cycle arrest in human T47D cells by increase in accumulation at G2/M phase at 2 uM after 24 hrs by flow cytometry; assay type: functional, cell-based; in short: as §2
SW1573 [13] = test: Cell cycle arrest in human SW1573 cells by increase in accumulation at G2/M phase at 2 uM after 24 hrs by flow cytometry; assay type: functional, cell-based; in short: as §2
HBL-100 [14] = test: Cell cycle arrest in human HBL100 cells by decrease in accumulation at G1 phase at 2 uM after 24 hrs by flow cytometry; assay type: functional, cell-based; in short: as §2
T47D [15] = test: Cell cycle arrest in human T47D cells by decrease in accumulation at G1 phase at 2 uM after 24 hrs by flow cytometry; assay type: functional, cell-based; in short: as §2
SW1573 [16] = test: Cell cycle arrest in human SW1573 cells by decrease in accumulation at G1 phase at 2 uM after 24 hrs by flow cytometry; assay type: functional, cell-based; in short: as §2
HBL-100 [17] = test: Cell cycle arrest in human HBL100 cells by decrease in accumulation at S phase at 2 uM after 24 hrs by flow cytometry; assay type: functional, cell-based; in short: as §2
T47D [18] = test: Cell cycle arrest in human T47D cells by decrease in accumulation at S phase at 2 uM after 24 hrs by flow cytometry; assay type: functional, cell-based; in short: as §2
SW1573 [19] = test: Cell cycle arrest in human SW1573 cells by decrease in accumulation at S phase at 2 uM after 24 hrs by flow cytometry; assay type: functional, cell-based; in short: as §2

GI50 (A2780) | GI50 (HeLa [2]) | GI50 (SW1573 [3]) | GI50 (T47D [4]) | SMILES | GI50 (HBL-100 [1]) | GI50 (WiDr [5]) | other results
1.9 µM | 19 µM | 12 µM | 14 µM | COC(=O)CNc1nc(N)c2c(n1)C(=O)C(c1ccccc1)=[N+]2[O-] | 2.8 µM | 18 µM | –
79 µM | > 100 µM | > 100 µM | > 100 µM | C[S+]([O-])c1nc(N)c2c(n1)C(=O)C(c1ccccc1)=[N+]2[O-] (centres undefined) | 32 µM | > 100 µM | –
2.3 µM | 20 µM | 2.1 µM | 16 µM | CN(C)CCCNc1nc(N)c2c(n1)C(=O)C(c1ccccc1)=[N+]2[O-] | 2 µM | 19 µM | –
1.9 µM | 7.6 µM | 6.8 µM | 2.8 µM | C=CCNc1nc(N)c2c(n1)C(=O)C(c1ccccc1)=[N+]2[O-] | 2.7 µM | 4.7 µM | –
2.9 µM | 3.5 µM | 3.3 µM | 2.7 µM | Nc1nc(N2CCCCC2)nc2c1[N+]([O-])=C(c1ccccc1)C2=O | 1.7 µM | 3.7 µM | –
30 µM | > 100 µM | 85 µM | > 100 µM | Nc1ncnc2c1[N+]([O-])=C(c1ccccc1)C2=O | 72 µM | > 100 µM | –
24 µM | > 100 µM | 23 µM | > 100 µM | CN1CCN(c2nc(N)c3c(n2)C(=O)C(c2ccccc2)=[N+]3[O-])CC1 | 18 µM | 46 µM | –

The remaining lines, values behind:

SMILES | GI50 (A2780) | GI50 (HeLa [2]) | GI50 (SW1573 [3]) | GI50 (T47D [4]) | GI50 (HBL-100 [1]) | GI50 (WiDr [5]) | other results
Nc1nc(NCCN2CCOCC2)nc2c1[N+]([O-])=C(c1ccccc1)C2=O | 2.9 µM | 15 µM | 14 µM | 17 µM | 3.4 µM | 16 µM | –
CCc1ccc(C2=[N+]([O-])c3c(N)ncnc3C2=O)cc1 | 39 µM | 75 µM | 40 µM | 82 µM | 54 µM | 70 µM | –
Nc1nc(NCCc2ccccc2)nc2c1[N+]([O-])=C(c1ccccc1)C2=O | 37 µM | > 100 µM | 22 µM | 41 µM | 17 µM | 71 µM | –
CSc1nc2c(c(N3CCCC3)n1)[N+]([O-])=C(c1ccccc1)C2=O | > 100 µM | > 100 µM | > 100 µM | > 100 µM | > 100 µM | > 100 µM | –
Nc1nc(N2CCOCC2)nc2c1[N+]([O-])=C(c1ccccc1)C2=O | 37 µM | 38 µM | 27 µM | 7.5 µM | 22 µM | 20 µM | –
CSc1nc(NCc2ccccc2)c2c(n1)C(=O)C(c1ccccc1)=[N+]2[O-] | 59 µM | 36 µM | 26 µM | 81 µM | 27 µM | 79 µM | –
CSc1nc(NCCN2CCOCC2)c2c(n1)C(=O)C(c1ccccc1)=[N+]2[O-] | > 100 µM | > 100 µM | > 100 µM | > 100 µM | 24 µM | > 100 µM | –
Nc1nc(NCc2ccccc2)nc2c1[N+]([O-])=C(c1ccccc1)C2=O | 3.7 µM | 29 µM | 30 µM | 4 µM | 5.1 µM | 24 µM | –
CSc1nc(N)c2c(n1)C(=O)C(c1ccc(C)cc1)=[N+]2[O-] | 93 µM | > 100 µM | 31 µM | > 100 µM | 28 µM | > 100 µM | –
Cc1ccc(C2=[N+]([O-])c3c(N)ncnc3C2=O)cc1 | > 100 µM | > 100 µM | > 100 µM | > 100 µM | > 100 µM | > 100 µM | –
Nc1nc(N2CCCCCC2)nc2c1[N+]([O-])=C(c1ccccc1)C2=O | 1.8 µM | 2 µM | 1.3 µM | 0.35 µM | 1.4 µM | 1.8 µM | Activity (HBL-100 [6]): Dose-dependent effect; Activity (HeLa [7]): Dose-dependent effect; Activity (SW1573 [8]): Dose-dependent effect; Activity (T47D [9]): Dose-dependent effect; Activity (WiDr [10]): Dose-dependent effect; Activity (HBL-100 [11]): Active; Activity (T47D [12]): Active; Activity (SW1573 [13]): Active; Activity (HBL-100 [14]): Active; Activity (T47D [15]): Active; Activity (SW1573 [16]): Active; Activity (HBL-100 [17]): Active; Activity (T47D [18]): Active; Activity (SW1573 [19]): Active
CCc1ccc(C2=[N+]([O-])c3c(N)nc(SC)nc3C2=O)cc1 | 54 µM | 80 µM | 37 µM | 43 µM | 37 µM | 53 µM | –
Nc1nc(NCCN2CCCC2)nc2c1[N+]([O-])=C(c1ccccc1)C2=O | 2.6 µM | 16 µM | 6.2 µM | 13 µM | 1.8 µM | 14 µM | –
